Published values from different studies.
Protocols differ between the studies behind these lines.
ABL1 T315I phosphorylated: Tyrosine-protein kinase ABL1, phosphorylated (ABL1, Homo sapiens, UniProt P00519, T315I)
ABL1 non-phosphorylated: Tyrosine-protein kinase ABL1, non-phosphorylated (ABL1, Homo sapiens, UniProt P00519)
ABL1 E255K: Tyrosine-protein kinase ABL1 (ABL1, Homo sapiens, UniProt P00519, E255K)
ABL1 H396P phosphorylated: Tyrosine-protein kinase ABL1, phosphorylated (ABL1, Homo sapiens, UniProt P00519, H396P)
ABL1 phosphorylated: Tyrosine-protein kinase ABL1, phosphorylated (ABL1, Homo sapiens, UniProt P00519)
ABL1 Q252H non-phosphorylated: Tyrosine-protein kinase ABL1, non-phosphorylated (ABL1, Homo sapiens, UniProt P00519, Q252H)
ABL1 F317L phosphorylated: Tyrosine-protein kinase ABL1, phosphorylated (ABL1, Homo sapiens, UniProt P00519, F317L)

With `O=C(NCc1ncc(C(F)(F)F)cc1Cl)c1ccc2c(c1)C1(CCS(=O)(=O)CC1)[C@@H](C1CC1)N2S(=O)(=O)c1ccc(F)cc1` the remaining binding was 94% (Tyrosine-protein kinase ABL1, phosphorylated (ABL1, Homo sapiens, UniProt P00519, M351T); cell-free assay; competition with immobilised ligand; 1 µM).
The remaining binding of `C[C@@H](c1ccc(-n2cnc3c(N)ncnc32)cc1)N1CCc2nn(C)c(Cc3ccccc3)c2C1=O` is reported as 78% (ABL1 T315I phosphorylated; binding; competition with immobilised ligand; 0.1 µM).
For `c1cncc(-c2cccc(Nc3nccc(NC4CCCCC4)n3)c2)c1`, the remaining binding was 35% (ABL1 non-phosphorylated; binding; competition with immobilised ligand; 10 µM).
`F[C@@H]1CCN(c2nccc(-c3cnn4ncccc34)n2)C1` has a remaining binding of 100% (Tyrosine-protein kinase ABL1 (ABL1, Homo sapiens, UniProt P00519, T315I); binding; 1 µM).
For `COc1cnc(Nc2cccc(S(N)(=O)=O)c2)nc1N1CCN(c2ccccc2)C(=O)C1`, the remaining binding was 77% (ABL1 non-phosphorylated; binding; competition with immobilised ligand; 1 µM).
`CN(C)c1nccc(-c2cnc3ncccn23)n1` has a remaining binding of 42% (ABL1 E255K; binding; 1 µM).
The remaining binding of `O=C(c1ccc(Nc2ncc(Cl)c(-c3ccc(Cl)s3)n2)cc1)N1CCC(N2CCCC2)CC1` is reported as 4.3% (ABL1 H396P phosphorylated; binding; competition with immobilised ligand; 1 µM).
With `CNC(=O)[C@@H]1CC[C@@H](n2c(-c3ccc4cnccc4c3)nc3ccc(C(=O)NCc4cccc(C(N)=O)c4)cc32)C1` the remaining binding was 90% (ABL1 phosphorylated; binding; competition with immobilised ligand; 1 µM).
With `Cc1cnn2ncc(-c3ccnc(N(C)C)n3)c2c1` the remaining binding was 100% (Tyrosine-protein kinase ABL1 (ABL1, Homo sapiens, UniProt P00519, Q252H); binding; 1 µM).
The remaining binding of `O=C(NCCCN1CCOCC1)c1ccc(Nc2nccc(-c3cc4ccccc4s3)n2)cc1` is reported as 34% (ABL1 Q252H non-phosphorylated; binding; competition with immobilised ligand; 1 µM).
For `CC(=O)Nc1c(C(C)=O)c(=O)n(C)c2nc(-c3ccc(Cl)cc3Cl)c(-c3ccc(Cl)cc3)cc12`, the remaining binding was 100% (ABL1 F317L phosphorylated; cell-free assay; competition with immobilised ligand; 1 µM).
`C=CC(=O)N1CCC(C(=O)NCC(=O)N2CCN(c3nc(-c4cnc(N)nc4C(F)F)nc(N4CCOCC4)n3)CC2)CC1` has a remaining binding of 100% (Tyrosine-protein kinase ABL1, non-phosphorylated (ABL1, Homo sapiens, UniProt P00519, F317I); binding; competition with immobilised ligand; 1 µM).
With `O=C(NS(=O)(=O)c1ccc(NCC2CCOCC2)c([N+](=O)[O-])c1)c1ccc(N2CCN(Cc3ccc(C(F)(F)F)cc3-c3ccc(Cl)cc3)CC2)cc1Oc1cnc2[nH]ccc2c1` the remaining binding was 100% (ABL1 Q252H non-phosphorylated; cell-free assay; competition with immobilised ligand; 1 µM).
With `O=C(Nc1c[nH]nc1C(=O)NC1CCNCC1)c1cc(F)cc(F)c1` the remaining binding was 100% (Tyrosine-protein kinase ABL1, non-phosphorylated (ABL1, Homo sapiens, UniProt P00519, F317L); binding; competition with immobilised ligand; 1 µM).
The remaining binding of `C[C@@H]1CCN(c2nccc(-c3cnn4ncccc34)n2)C1` is reported as 81% (ABL1 non-phosphorylated; binding; 1 µM).
With `O=C(c1ccc(Nc2ncc(Cl)c(-c3cc4ccccc4s3)n2)cc1)N1CCC(N2CCCC2)CC1` the remaining binding was 100% (Tyrosine-protein kinase ABL1, phosphorylated (ABL1, Homo sapiens, UniProt P00519, F317I); binding; competition with immobilised ligand; 1 µM).
`COc1cnc(Nc2cccc(S(N)(=O)=O)c2)nc1N1CCN(c2ccccc2)CC1` has a remaining binding of 74% (ABL1 F317L phosphorylated; binding; competition with immobilised ligand; 1 µM).
With `CCN1CCN(Cc2ccc(C(=O)Nc3ccc(C)c(Oc4ccc5c(c4)CC(=O)N5)c3)cc2C(F)(F)F)CC1` the remaining binding was 74% (Tyrosine-protein kinase ABL1, phosphorylated (ABL1, Homo sapiens, UniProt P00519, E255K); binding; competition with immobilised ligand; 1 µM).
`N#Cc1ccccc1CSc1nnc2c(n1)[nH]c1ccccc12` has a remaining binding of 86% (ABL1 non-phosphorylated; binding; competition with immobilised ligand; 10 µM).
`CN1CCN(c2cnc3c(C4CCN(C(=O)c5ccc(OC(F)(F)F)cc5N)CC4)ncnc3c2)CC1` has a remaining binding of 91% (ABL1 non-phosphorylated; cell-free assay; competition with immobilised ligand; 1 µM).
With `FC(F)(F)Oc1cccc(-c2cnc3ccc(-c4ccncc4)nn23)c1` the remaining binding was 68% (ABL1 non-phosphorylated; cell-free assay; competition with immobilised ligand; 5 µM).
With `O=C(c1ccc(Nc2nccc(-c3cc4ccccc4s3)n2)cc1)N1CCC(N2CCCC2)CC1` the remaining binding was 18% (ABL1 non-phosphorylated; binding; competition with immobilised ligand; 1 µM).
`CN(C)c1nccc(-c2cnn3ncccc23)n1` gave a remaining binding of 98% (ABL1 non-phosphorylated; binding; competition with immobilised ligand; 1 µM).
For `Cc1nc(Cc2cccc(C(F)(F)F)c2)sc1-c1ccc(C(N)=O)nc1`, the remaining binding was 87% (ABL1 Q252H non-phosphorylated; cell-free assay; competition with immobilised ligand; 1 µM).
For `COc1ncc2cc3ccccc3nc2c1C#N`, the remaining binding was 93% (ABL1 phosphorylated; cell-free assay; competition with immobilised ligand; 5 µM).
With `CSc1cccnc1N1CCN(Cc2nc3ccccc3[nH]2)CC1` the remaining binding was 76% (Tyrosine-protein kinase ABL1, phosphorylated (ABL1, Homo sapiens, UniProt P00519, Y253F); cell-free assay; competition with immobilised ligand; 1 µM).
`c1cnn2ncc(-c3ccnc(N4CCC45COC5)n3)c2c1` has a remaining binding of 53% (Tyrosine-protein kinase ABL1 (ABL1, Homo sapiens, UniProt P00519, F317L); binding; 1 µM).
`Cn1nc(C(F)(F)F)cc1-c1cnc(N2CCc3cc(S(=O)(=O)Nc4c(F)cc(Cl)cc4F)cc(N4CCCC4=O)c32)nc1` gave a remaining binding of 82% (ABL1 T315I phosphorylated; cell-free assay; competition with immobilised ligand; 1 µM).
With `N[C@@H]1CCN(c2nccc(-c3cnn4ncccc34)n2)C1` the remaining binding was 100% (ABL1 E255K; binding; 1 µM).
The remaining binding of `O=C(NCC1CCOCC1)c1n[nH]cc1NC(=O)c1c(F)cccc1F` is reported as 90% (Tyrosine-protein kinase ABL1, non-phosphorylated (ABL1, Homo sapiens, UniProt P00519, T315I); binding; competition with immobilised ligand; 1 µM).
`Nc1ncc2c(n1)-c1c([nH]c3ccc(C#CC4CC4)cc13)CCCC2` gave a remaining binding of 94% (Tyrosine-protein kinase ABL1, phosphorylated (ABL1, Homo sapiens, UniProt P00519, Q252H); binding; competition with immobilised ligand; 1 µM).
The remaining binding of `O=C(NCCCN1CCOCC1)c1ccc(Nc2ncc(Cl)c(-c3ccc(Cl)s3)n2)cc1` is reported as 80% (ABL1 F317L phosphorylated; binding; competition with immobilised ligand; 1 µM).
`COC(=O)Nc1nc2ccc(C(=O)c3ccccc3)cc2[nH]1` gave a remaining binding of 2% (ABL1 non-phosphorylated; cell-free assay; competition with immobilised ligand; 10 µM).
The remaining binding of `CCOC(=O)c1cc2cc(-c3cc(C(=O)NCc4ccc(C(=O)O)cc4)nn3C)ccc2[nH]1` is reported as 85% (ABL1 H396P phosphorylated; cell-free assay; competition with immobilised ligand; 0.1 µM).
`Cc1cnc(Nc2ccc(C(=O)N3CCC(N4CCCC4)CC3)cc2)nc1-c1cc2ccccc2s1` has a remaining binding of 2.7% (ABL1 non-phosphorylated; binding; competition with immobilised ligand; 1 µM).
`CN(c1nccc(-c2cnn3ncccc23)n1)C1CC1` has a remaining binding of 100% (Tyrosine-protein kinase ABL1 (ABL1, Homo sapiens, UniProt P00519, Y253F); binding; 1 µM).
